# Source: ChEMBL document CHEMBL2169788, “Bioisosteric transformations and permutations in the triazolopyrimidine scaffold to identify the minimum pharmacophore required for inhibitory activity against Plasmodium falciparum dihydroorotate dehydrogenase” (J Med Chem, 2012)
# Test system: Liver microsomes
# Assay: Half life in human liver microsomes at 1 uM by LC/MS analysis
# Assay type: ADME, Microsome
# Conditions: not given; call rule not given here
# Method in brief: (§1)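 Compound at 1 μM incubated at 37°C with pooled human or mouse liver microsomes (0.4 mg/mL protein). Reaction started with NADPH-regenerating system (1 mg/mL NADP, 1 mg/mL glucose-6-phosphate, 1 U/mL G6PDH, 0.67 mg/mL MgCl2) and quenched at time points with ice-cold acetonitrile. Parent loss tracked by LC/MS against a microsomal-matrix calibration curve. First-order depletion rate constant came from an exponential decay fit.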
row,SMILES,t1/2 [h]
1,Cc1cc(Nc2ccc(C(F)(F)F)cc2)n2ccnc2n1,6.13

# Test system: Liver microsomes
# Assay: Drug metabolism in human liver microsomes by LC/MS analysis
# Assay type: ADME, Microsome
# Conditions: not given
# Method in brief: as §1
row,SMILES,Drug metabolism
1,Cc1cc(Nc2ccc(C(F)(F)F)cc2)n2ccnc2n1,Not Active

# Test system: Liver microsomes
# Assay: Intrinsic clearance in human liver microsomes assessed per mg of protein at 1 uM by LC/MS analysis
# Assay type: ADME, Microsome
# Conditions: not given
# Method in brief: as §1
row,SMILES,CLint [µL/min/mg]
1,Cc1cc(Nc2ccc(C(F)(F)F)cc2)n2ccnc2n1,4.7

# Test system: Plasmodium berghei
# Assay: Antimalarial activity against erythrocytic stage of Plasmodium berghei NK65 infected in BALB/c mouse assessed as reduction in parasitemia at 50 mg/kg, po administered QD for 4 days starting 1 day post-infection measured 24 hrs post-last dose relative to vehicle-treated control
# Assay type: functional
# Parameters: scale not given: the % may be the effect or the level left
# Conditions: not given
# Method in brief: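 Female BALB/c mice, 8–10 weeks old, infected IP with 2×10^7 infected erythrocytes (200 μL) 24 h before first dose; minimum 0.1% parasitemia confirmed before treatment. Oral dosing 1× daily for 4 consecutive days, vehicle or chloroquine (10 mg/kg oral, same schedule) as controls. Parasitemia from Wright-Giemsa-stained thin blood smears, tail-vein bleeds daily.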
row,SMILES,Activity [%]
1,Cc1cc(Nc2ccc(C(F)(F)F)cc2)n2ccnc2n1,56

# Test system: Mus musculus
# Assay: Toxicity in Swiss mouse assessed as adverse effects at 10 mg/kg, po
# Assay type: organism-based
# Parameters: dose 10 mg/kg, route oral
# Conditions: in vivo
# Method in brief: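 Mice watched for adverse reactions after one oral 10 mg/kg dose, given as a suspension in aqueous carboxymethylcellulose/benzyl alcohol/Tween 80 vehicle.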
row,SMILES,Activity
1,Cc1cc(Nc2ccc(C(F)(F)F)cc2)n2ccnc2n1,Non-toxic

# Test system: not listed separately
# Assay: Plasma concentration in Swiss mouse at 10 mg/kg, po at 16 hrs
# Assay type: ADME, organism-based
# Parameters: dose 10 mg/kg, route oral
# Conditions: not given
# Method in brief: (§2)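 Single 10 mg/kg oral gavage dose (0.1 mL) given as a suspension in 0.5% w/v Na carboxymethylcellulose, 0.5% v/v benzyl alcohol, 0.4% v/v Tween 80. Food and water ad libitum. One cardiac-puncture blood sample per mouse at 1, 2, 4, 7.5, 16 and 24 h. Heparinised plasma stored at –20°C, acetonitrile-precipitated and quantified by LC-MS against a plasma calibration curve; quantitation limit 0.003 μM.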
row,SMILES,concentration at 16 h [nM]
1,Cc1cc(Nc2ccc(C(F)(F)F)cc2)n2ccnc2n1,< 3

# Test system: not listed separately
# Assay: Plasma concentration in Swiss mouse at 10 mg/kg, po up to 4 hrs
# Assay type: ADME, organism-based
# Parameters: dose 10 mg/kg, route oral
# Conditions: not given
# Method in brief: as §2
row,SMILES,concentration at 4 h [nM]
1,Cc1cc(Nc2ccc(C(F)(F)F)cc2)n2ccnc2n1,> 1000

# Test system: not listed separately
# Assay: Cmax in Swiss mouse at 10 mg/kg, po
# Assay type: ADME, organism-based
# Parameters: dose 10 mg/kg, route oral
# Conditions: in vivo
# Method in brief: as §2
row,SMILES,Cmax [nM]
1,Cc1cc(Nc2ccc(C(F)(F)F)cc2)n2ccnc2n1,3900

# Test system: not listed separately
# Assay: Drug metabolism in mouse liver microsomes by LC/MS analysis
# Assay type: ADME, Microsome
# Conditions: not given
# Method in brief: as §1
row,SMILES,Drug metabolism
1,Cc1cc(Nc2ccc(C(F)(F)F)cc2)n2ccnc2n1,Not Active

# Test system: Liver
# Assay: Intrinsic clearance in mouse liver microsomes assessed per mg of protein at 1 uM by LC/MS analysis
# Assay type: ADME, Microsome
# Conditions: not given
# Method in brief: as §1
row,SMILES,CLint [µL/min/mg]
1,Cc1cc(Nc2ccc(C(F)(F)F)cc2)n2ccnc2n1,34

# Test system: Liver
# Assay: Half life in mouse liver microsomes at 1 uM by LC/MS analysis
# Assay type: ADME, Microsome
# Conditions: not given
# Method in brief: as §1
row,SMILES,t1/2 [h]
1,Cc1cc(Nc2ccc(C(F)(F)F)cc2)n2ccnc2n1,0.863

# Target: T1, Dihydroorotate dehydrogenase (Plasmodium falciparum, UniProt Q54A96)
# T1 sequence (Q54A96 whole entry): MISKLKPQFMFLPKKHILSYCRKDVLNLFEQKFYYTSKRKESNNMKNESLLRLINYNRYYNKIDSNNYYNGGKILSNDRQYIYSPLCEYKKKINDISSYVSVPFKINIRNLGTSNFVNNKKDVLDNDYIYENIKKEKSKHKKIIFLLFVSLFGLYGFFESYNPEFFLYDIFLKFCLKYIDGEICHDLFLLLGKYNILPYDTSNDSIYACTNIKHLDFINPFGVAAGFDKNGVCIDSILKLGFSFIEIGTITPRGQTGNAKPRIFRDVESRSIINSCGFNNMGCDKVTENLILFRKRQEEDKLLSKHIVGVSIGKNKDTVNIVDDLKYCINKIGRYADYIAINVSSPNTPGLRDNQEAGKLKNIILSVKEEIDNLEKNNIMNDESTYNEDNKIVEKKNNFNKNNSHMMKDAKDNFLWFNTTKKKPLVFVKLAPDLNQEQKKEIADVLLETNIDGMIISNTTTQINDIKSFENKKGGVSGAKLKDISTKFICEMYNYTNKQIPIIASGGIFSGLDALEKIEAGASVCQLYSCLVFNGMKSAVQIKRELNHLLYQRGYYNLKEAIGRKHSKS
# Assay: Inhibition of Plasmodium falciparum DHODH expressed in Escherichia coli DH5alpha using 2,6-dichoroindophenol substrate by spectrophotometric analysis
# Conditions: not given
# Method in brief: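 Recombinant purified enzyme; colorimetric steady-state assay following DCIP (120 micromolar) reduction at 600 nm, coupled to CoQ_D reoxidation. Started with enzyme (5–10 nM final), 20 °C. IC50 fitted across inhibitor concentrations, triplicate points each.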
row,SMILES,IC50 [µM]
1,Cc1cc(Nc2ccc(C(F)(F)F)cc2)n2ccnc2n1,0.077
2,Cc1nc(Nc2cnc3ccccc3c2)c2nc[nH]c2n1,27
3,Cc1nc(Nc2ccc3ncccc3c2)c2nc[nH]c2n1,> 25
4,Cc1nc(Nc2n[nH]cc2C#N)c2nc[nH]c2n1,> 100
5,Cc1nc(Nc2ccc3cc4ccccc4cc3c2)c2nc[nH]c2n1,4.8
6,Cc1cc(Nc2ccc3ccccc3c2)c2nncn2n1,> 50
7,Cc1nc(Nc2ccc3ccccc3c2)c2cn[nH]c2n1,> 100
8,Cc1nc(Nc2ccc3ccccc3c2)c2nc[nH]c2n1,0.44
9,Cc1cc(Nc2ccc3ccccc3c2)n2nccc2n1,0.4
10,Cc1cc(Nc2ccc3ccccc3c2)n2ncnc2c1,4.8
11,Cc1cc(Nc2ccc3ccccc3c2)n2ccnc2n1,0.15
12,Cc1cc(NC(=O)c2ccc(C(F)(F)F)cc2)n2ncnc2n1,> 100
13,Cc1cc(NC(=O)c2ccccc2)n2ncnc2n1,> 100

# Test system: not listed separately
# Assay: Inhibition of Plasmodium berghei DHODH expressed in Escherichia coli DH5alpha using 2,6-dichoroindophenol substrate by spectrophotometric analysis
# Conditions: not given
row,SMILES,IC50 [µM]
1,Cc1cc(Nc2ccc(C(F)(F)F)cc2)n2ccnc2n1,0.17
2,Cc1nc(Nc2ccc3cc4ccccc4cc3c2)c2nc[nH]c2n1,> 10
3,Cc1cc(Nc2ccc3ccccc3c2)c2nncn2n1,> 50
4,Cc1nc(Nc2ccc3ccccc3c2)c2nc[nH]c2n1,11
5,Cc1cc(Nc2ccc3ccccc3c2)n2nccc2n1,3.3
6,Cc1cc(Nc2ccc3ccccc3c2)n2ncnc2c1,6.3
7,Cc1cc(Nc2ccc3ccccc3c2)n2ccnc2n1,2.8
8,Cc1cc(NC(=O)c2ccc(C(F)(F)F)cc2)n2ncnc2n1,> 100
9,Cc1cc(NC(=O)c2ccccc2)n2ncnc2n1,> 100

# Target: Dihydroorotate dehydrogenase (quinone), mitochondrial (Homo sapiens, UniProt Q02127)
# Sequence (Q02127 whole entry): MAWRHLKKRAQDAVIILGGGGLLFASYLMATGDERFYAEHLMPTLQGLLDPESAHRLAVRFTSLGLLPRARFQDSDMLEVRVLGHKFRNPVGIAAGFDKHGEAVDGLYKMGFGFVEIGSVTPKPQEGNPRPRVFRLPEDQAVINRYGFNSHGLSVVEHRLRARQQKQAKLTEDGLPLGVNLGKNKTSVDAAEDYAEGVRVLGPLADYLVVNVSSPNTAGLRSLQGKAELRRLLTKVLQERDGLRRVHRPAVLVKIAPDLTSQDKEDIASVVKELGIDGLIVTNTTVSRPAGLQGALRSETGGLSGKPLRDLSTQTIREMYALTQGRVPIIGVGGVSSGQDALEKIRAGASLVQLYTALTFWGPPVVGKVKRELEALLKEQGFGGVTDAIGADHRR
# Assay: Inhibition of human DHODH expressed in Escherichia coli BL21(DE3) using 2,6-dichoroindophenol substrate by spectrophotometric analysis
# Conditions: not given
row,SMILES,IC50 [µM]
1,Cc1cc(Nc2ccc(C(F)(F)F)cc2)n2ccnc2n1,> 100
2,Cc1nc(Nc2ccc3ccccc3c2)c2nc[nH]c2n1,> 100
3,Cc1cc(Nc2ccc3ccccc3c2)n2nccc2n1,> 100
4,Cc1cc(Nc2ccc3ccccc3c2)n2ccnc2n1,> 100
5,Cc1cc(NC(=O)c2ccc(C(F)(F)F)cc2)n2ncnc2n1,> 100
6,Cc1cc(NC(=O)c2ccccc2)n2ncnc2n1,> 100

# Test system: Plasmodium falciparum
# Assay: Antiplasmodial activity against Plasmodium falciparum 3D7 infected in human erythrocytes assessed as inhibition of [3H]hypoxanthine incorporation after 48 hrs
# Assay type: functional, organism-based
# Conditions: not given
# Method in brief: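 Clone 3D7 grown in RPMI-1640 with 20% human type A+ plasma and 2% (w/v) red blood cells. Proliferation measured by standard [3H]-hypoxanthine uptake in infected erythrocytes.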
row,SMILES,EC50 [µM]
1,Cc1cc(Nc2ccc(C(F)(F)F)cc2)n2ccnc2n1,0.32
2,Cc1nc(Nc2cnc3ccccc3c2)c2nc[nH]c2n1,> 10
3,Cc1nc(Nc2ccc3ncccc3c2)c2nc[nH]c2n1,3.2
4,Cc1nc(Nc2n[nH]cc2C#N)c2nc[nH]c2n1,> 25
5,Cc1nc(Nc2ccc3cc4ccccc4cc3c2)c2nc[nH]c2n1,3.2
6,Cc1cc(Nc2ccc3ccccc3c2)c2nncn2n1,> 5
7,Cc1nc(Nc2ccc3ccccc3c2)c2cn[nH]c2n1,> 12.5
8,Cc1nc(Nc2ccc3ccccc3c2)c2nc[nH]c2n1,2.2
9,Cc1cc(Nc2ccc3ccccc3c2)n2nccc2n1,0.91
10,Cc1cc(Nc2ccc3ccccc3c2)n2ncnc2c1,5.2
11,Cc1cc(Nc2ccc3ccccc3c2)n2ccnc2n1,0.19
12,Cc1cc(NC(=O)c2ccc(C(F)(F)F)cc2)n2ncnc2n1,> 50
13,Cc1cc(NC(=O)c2ccccc2)n2ncnc2n1,> 100
